The text below walks through data of ChEMBL document CHEMBL1138628, “Synthesis, in vitro and computational studies of protein tyrosine phosphatase 1B inhibition of a small library of 2-arylsulfonylaminobenzothiazoles with antihyperglycemic activity” (Bioorg Med Chem, 2009).

pIC50, pKi: −log10 of the molar value. The source made the active and inactive calls. The calls are words filed in the database; no cut-off is given here.

For experiment [1], the target named is T1, Tyrosine-protein phosphatase non-receptor type 1 (Homo sapiens, UniProt P18031).
T1 sequence (P18031 whole entry): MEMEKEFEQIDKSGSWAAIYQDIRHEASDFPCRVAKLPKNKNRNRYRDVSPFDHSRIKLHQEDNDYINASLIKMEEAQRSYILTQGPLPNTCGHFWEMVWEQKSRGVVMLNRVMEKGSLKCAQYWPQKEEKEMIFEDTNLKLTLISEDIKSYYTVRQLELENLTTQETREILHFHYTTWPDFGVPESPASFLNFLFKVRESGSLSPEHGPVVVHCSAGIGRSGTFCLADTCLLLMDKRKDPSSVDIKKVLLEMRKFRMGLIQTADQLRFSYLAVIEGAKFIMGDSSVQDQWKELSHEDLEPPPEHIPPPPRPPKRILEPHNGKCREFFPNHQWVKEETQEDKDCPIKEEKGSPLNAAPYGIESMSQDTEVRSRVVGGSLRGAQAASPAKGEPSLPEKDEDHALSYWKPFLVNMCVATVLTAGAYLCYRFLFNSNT
Briefly: Inhibition of human recombinant PTP1B expressed in Escherichia coli TB1 assessed as residual activity. A digest of the protocol:
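Tagged human PTP-1B produced in E. coli TB1 from pGEX-2T, affinity-purified, thrombin-cleaved, gel-filtered. Run at 37 °C, pH 7.0, in 0.075 M β,β-dimethylglutarate with 1 mM EDTA and 1 mM DTT, substrate 2 mM pNPP (Km). IC50 used varying inhibitor, 10 nM enzyme, KOH stop, p-nitrophenol at 400 nm. Fit of vi/vo versus concentration; quadruplicate.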

For experiment [2], the target named is T2, Tyrosine-protein phosphatase non-receptor type 1 (Homo sapiens) (UniProt P18031).
T2 sequence (whole entry): T1 sequence (P18031 whole entry)
In words: Reversible inhibition of human recombinant PTP1B expressed in Escherichia coli TB1 assessed as complete recovery of residual enzyme activity at 4 deg C at 100 uM after 1 hr.

Experiment [3] has as its target T2, Tyrosine-protein phosphatase non-receptor type 1 (Homo sapiens). In words: Inhibition of human recombinant PTP1B expressed in Escherichia coli TB1-catalyzed hydrolysis of p-nitrophenyl phosphate assessed as decrease in hydrolysis rate by slow binding assay. A digest of the protocol: (§1)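 Time-course of pNPP hydrolysis by recombinant PTP-1B at several inhibitor concentrations, with p-nitrophenol release followed continuously at 400 nm. Initial rates and curve linearity examined, either without enzyme–inhibitor preincubation or after 30 min preincubation.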

Experiment [4] has the same target. Briefly: Inhibition of human recombinant PTP1B expressed in Escherichia coli TB1-catalyzed hydrolysis of p-nitrophenyl phosphate assessed as decrease in hydrolysis rate preincubated for 30 mins by slow binding assay. A digest of the protocol:
as §1

For experiment [5] the target is unchanged. Briefly: Inhibition of human recombinant PTP1B expressed in Escherichia coli TB1-catalyzed hydrolysis of p-nitrophenyl phosphate assessed as decrease in hydrolysis rate using 25 mM pNPP as substrate. The essentials:
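Rates at 37 °C, pH 7.0, with 25 mM pNPP (12.5-fold Km), with inhibitor at 2.5, 5.0, 10, 25, 50, 100 and 200 µM. Residual activity measured to test for partial inhibition; quadruplicate.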

Experiment [6] has as its target T1, Tyrosine-protein phosphatase non-receptor type 1. In words: Inhibition of human recombinant PTP1B expressed in Escherichia coli TB1 by double reciprocal plot analysis. The essentials: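 Initial hydrolysis rates at 37 °C, pH 7.0, across pNPP 0.5–40 mM, with several inhibitor concentrations (e.g. 0, 5, 10, 20, 30 µM). Data analysed as Lineweaver–Burk (1/v vs 1/[S]) plots to assign inhibition type; quadruplicate.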

Experiment [7] has as its target T2, Tyrosine-protein phosphatase non-receptor type 1 (Homo sapiens). Briefly: Inhibition of human recombinant PTP1B expressed in Escherichia coli TB1 assessed as residual activity at 40 uM. The essentials:
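Single-point screen at 37 °C, pH 7.0: compound at 40 µM final (from 20 mM DMSO solution) in buffer with 2 mM pNPP. Reaction started with 0.16 µg human recombinant PTP-1B in 1 ml. p-Nitrophenol read at 400 nm. Residual activity given as % of DMSO control; quadruplicate.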

Experiment [8] shares this target. Briefly: Reversible inhibition of human recombinant PTP1B expressed in Escherichia coli TB1 assessed as complete recovery of residual enzyme activity at 37 deg C at 100 uM after 1 hr.
The test system of experiment [9] is Rattus norvegicus. In words: Antihyperglycemic activity against STZ-nicotinamide-induced diabetes in overnight fasted Wistar rat assessed as decrease in glycemia at 100 mg/kg, administered intragastrically after 5 to 7 hrs by glucose oxidase method. The format is functional. A digest of the protocol:
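Male Wistar rats (200–250 g) made diabetic by i.p. nicotinamide 110 mg/kg (saline), then 15 min later i.p. streptozotocin 65 mg/kg (citrate pH 4.5), after overnight fast; hyperglycemia confirmed at 72 h. Test compounds 100 mg/kg or glibenclamide 5 mg/kg given orally as 1% Tween 80 suspension, n = 5. Caudal vein glucose (glucose oxidase glucometer) at 0, 1, 3, 5, 7 h; % variation versus 0 h.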

A word on the pIC50: it is the IC50 on a negative log10 scale, so that one unit is a factor of ten. Usually pKi stands for the Ki on a negative log10 scale, so that one unit is a factor of ten.

Take `CCOc1ccc2nc(NS(=O)(=O)c3ccc([N+](=O)[O-])cc3)sc2c1`: the pIC50 in [1] was 4.39. Moreover, the outcome in experiment [2], in [3], in experiment [4], in [5], in [7] and in experiment [8] was Active. In experiment [6], the pKi is 4.69.
With `COc1ccc2nc(NS(=O)(=O)c3ccc([N+](=O)[O-])cc3)sc2c1`, the outcome in [7] was inactive.
For the compound `CCOc1ccc2nc(NS(=O)(=O)c3ccc(Cl)cc3)sc2c1`, in experiment [7], the result was inactive.
In the case of `COc1ccc(Cl)cc1C(=O)NCCc1ccc(S(=O)(=O)NC(=O)NC2CCCCC2)cc1`, the outcome in experiment [9] was Active.
For `Cc1ccc2nc(NS(=O)(=O)c3ccc([N+](=O)[O-])cc3)sc2c1`, the pIC50 in experiment [1] was 4.71. Further, the result in experiment [2], in [3], in experiment [4], in experiment [5], in [7] and in experiment [8] was Active. The Activity in [9] (route intragastric) is recorded as 27%. Further, the pKi in experiment [6] was 5.15.
For the compound `CC(=O)Nc1ccc(S(=O)(=O)Nc2nc3ccc([N+](=O)[O-])cc3s2)cc1`, the result in [7] was inactive.
Still for that read-out and setting: in the case of `O=[N+]([O-])c1ccc(S(=O)(=O)Nc2nc3ccc(Cl)cc3s2)cc1` it was “inactive”.
